Active and inactive are the calls of the source. The calls are words filed in the database; no cut-off is given here.

One data set has as its system OCT2 over OCT1. The experiment in a line: Selectivity for OCT2 (unknown origin) over OCT1 (unknown origin). In kind it is ADME. To be noted: human.
Data set [1] relates to Mus musculus. The experiment in a line: Antidiabetic activity in wild type FVB mouse assessed as reduction in blood glucose level at 300 mg/kg, po by oral glucose tolerance test relative to control. The data set is classed as functional, organism-based. Also on record: dose 300 mg/kg. The method, boiled down: (§1)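 Male FVB mice, wild type or Oct1/2-knockout, fasted 16 h. Day 1: oral vehicle (1% hydroxyethyl cellulose/0.25% polysorbate-80/0.05% antifoam) given at -30 min. Day 8: oral metformin 10-300 mg/kg instead. At 0 min, oral glucose 2.5 g/kg.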

Data set [2] concerns Mus musculus. The experiment in a line: Antidiabetic activity in Oct1/Oct2-knockout FVB mouse assessed as reduction in blood glucose level at 300 mg/kg, po by oral glucose tolerance test relative to control. Also on record: dose 300 mg/kg. In kind it is functional, organism-based. The method, boiled down: as §1
In data set [3] the test system is Mus musculus. Description: Antidiabetic activity in po dosed wild type FVB mouse assessed as reduction in blood glucose level by oral glucose tolerance test relative to control. In kind it is functional. The method, boiled down: as §1
Data set [4] has as its system Mus musculus. The experiment in a line: Antidiabetic activity in wild type FVB mouse assessed as plasma insulin level at 300 mg/kg, po by oral glucose tolerance test. The data set is classed as functional, organism-based. Also on record: dose 300 mg/kg. In outline: (§2)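 Plasma insulin measured by immunoassay at 0, 30, 60, 90 and 120 min during an oral glucose tolerance test (2.5 g/kg) in 16-h fasted male FVB wild-type or Oct1/2-knockout mice. Oral vehicle or metformin (10-300 mg/kg) given 30 min before glucose.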

Data set [5] has as its system Mus musculus. The experiment in a line: Antidiabetic activity in Oct1/Oct2-knockout FVB mouse assessed as reduction in blood glucose level at 10 mg/kg, po by oral glucose tolerance test. In kind it is functional, organism-based. The arrangement: dose 10 mg/kg. In outline:
as §1

Data set [6] has as its system Mus musculus. The experiment in a line: Antidiabetic activity in po dosed Oct1/Oct2-knockout FVB mouse assessed as reduction in blood glucose level by oral glucose tolerance test relative to control. In kind it is functional. In outline:
as §1

In data set [7] the test system is Mus musculus. The experiment in a line: Antidiabetic activity in Oct1/Oct2-knockout FVB mouse assessed as plasma insulin level at 300 mg/kg, po by oral glucose tolerance test. The arrangement: dose 300 mg/kg. The data set is classed as functional, organism-based. The method, boiled down: as §2
Data set [8] has as its system Mus musculus. Description: Antidiabetic activity in wild type FVB mouse assessed as reduction in blood glucose level at 10 mg/kg, po by oral glucose tolerance test. Also on record: dose 10 mg/kg. In kind it is functional, organism-based. The method, boiled down: as §1
For data set [9], the system named is Mus musculus. Description: Antidiabetic activity in Oct1/Oct2-knockout FVB mouse assessed as blood glucose AUC level at 300 mg/kg, po by oral glucose tolerance test relative to control. In kind it is functional. The method, boiled down:
as §1

Data set [10] deals with Mus musculus. Description: Antidiabetic activity in wild type FVB mouse assessed as half-maximal efficacious AUC at 300 mg/kg, po by oral glucose tolerance test relative to control. The data set is classed as functional, organism-based. The arrangement: dose 300 mg/kg.
For data set [11], the system named is Mus musculus. Description: Antidiabetic activity in Oct1/Oct2-knockout FVB mouse assessed as half-maximal efficacious AUC at 300 mg/kg, po by oral glucose tolerance test relative to control. In kind it is functional, organism-based. Also on record: dose 300 mg/kg.
For data set [12], the system named is Mus musculus. Description: Antidiabetic activity in wild type FVB mouse assessed as blood glucose AUC level at 300 mg/kg, po by oral glucose tolerance test relative to control. In kind it is functional. In outline:
as §1

The nature of data set [13]: Drug excretion in Oct1/Oct2-knockout FVB mouse urine at 10 mg/kg, iv after 2 hrs.
A short description of data set [14]: in vivo. Conditions: FVB, mouse, plasma, iv, 10 mg/kg.
The nature of data set [15]: Clearance in wild type FVB mouse at 10 mg/kg, iv. To be noted: in vivo.
Data set [16] in a line: Initial plasma concentration in Oct1/Oct2-knockout FVB mouse at 10 mg/kg, iv.
The nature of data set [17]: Drug recovery in Oct1/Oct2-knockout FVB mouse urine assessed as corrected compound recovery by measuring nominal to observerd glomerular filtration rate ratio at 10 mg/kg, iv.
The nature of data set [18]: in vivo. To be noted: FVB, mouse, plasma, iv, 10 mg/kg. The source holds these as a separate data set.
The nature of data set [19]: in vivo. Conditions: FVB, mouse, iv, 10 mg/kg.
Data set [20] in a line: Volume of distribution at steady state in wild type FVB mouse at 10 mg/kg, iv. Conditions: in vivo.
Data set [21] in a line: Drug recovery in wild type FVB mouse urine assessed as corrected compound recovery by measuring nominal to observerd glomerular filtration rate ratio at 10 mg/kg, iv.
A short description of data set [22]: Initial plasma concentration in wild type FVB mouse at 10 mg/kg, iv.
A short description of data set [23]: in vivo. To be noted: FVB, mouse, plasma, iv, 10 mg/kg. This is another data set of the same source.
Data set [24] in a line: Clearance in Oct1/Oct2-knockout FVB mouse at 10 mg/kg, iv. To be noted: in vivo.
Data set [25] can be described thus: in vivo. To be noted: FVB, mouse, iv, 10 mg/kg. This is another data set of the same source.
Data set [26] can be described thus: Drug excretion in wild type FVB mouse urine at 10 mg/kg, iv after 2 hrs.
Data set [27] in a line: Volume of distribution at steady state in Oct1/Oct2-knockout FVB mouse at 10 mg/kg, iv. To be noted: in vivo.
Data set [28] can be described thus: in vivo. To be noted: FVB, mouse, plasma, iv, 10 mg/kg. The source holds these as a separate data set.

As for `NC12CC3CC(CC(C3)C1)C2` [AMANTADINE], the selectivity ratio in the data set with OCT2 over OCT1 turned out to be 20.

With `CC(N)Cc1ccccc1` (stereo not given) [AMPHETAMINE], the selectivity ratio with OCT2 over OCT1 was determined as 20.

With `CN(C)C(=N)NC(=N)N.Cl` [METFORMIN HYDROCHLORIDE], the result with Mus musculus [1], in the data set with Mus musculus [2], in the data set on Mus musculus [4] and in the data set with Mus musculus [7] was Active. Moreover, the ED50 in the data set on Mus musculus [3] was determined as 110 mg/kg; with Mus musculus [6] it was 151 mg/kg. The result in the data set with Mus musculus [5] and in the data set on Mus musculus [8] was inactive. The Activity in the data set on Mus musculus [9] came out at 42%; with Mus musculus [12], 39%. Further, the AUC with Mus musculus [10] is 26000 ng·h/mL; in the data set on Mus musculus [11] it was 70000 ng·h/mL.

As for `CC[N+](CC)(CC)CC` [TETRYLAMMONIUM], the dose excreted at 2 h in data set [13] came to 30%; in data set [26] it was 35%. Besides, the AUC(0-t) in “in vivo [14]” is 9100 ng·h/mL; in the data set “in vivo [28]”, 2410 ng·h/mL. The clearance was 58.7 mL/min/kg in data set [15] and 16.9 mL/min/kg in data set [24]. In addition, the values for the C0 in [16] and in data set [22] were 67400 ng/mL and 22700 ng/mL, respectively. The dose excreted is 62% in data set [17] and 95% in data set [21]. Besides, the AUC(0-inf) stood at 2840 ng·h/mL in the data set “in vivo [18]” and 9840 ng·h/mL in the data set “in vivo [23]”. Moreover, the values for the half-life in the data set “in vivo [19]” and in the data set “in vivo [25]” were 12 min and 18.6 min, respectively. Further, the figures for the Vd in [20] and in [27] were 1.52 L/kg and 0.318 L/kg, respectively.

The values above are taken from ChEMBL document CHEMBL3526032, “Ablation of both organic cation transporter (OCT)1 and OCT2 alters metformin pharmacokinetics but has no effect on tissue drug exposure and pharmacodynamics” (Drug Metab Dispos, 2012).
